Results taken from ChEMBL document CHEMBL3779881, “Property Focused Structure-Based Optimization of Small Molecule Inhibitors of the Protein-Protein Interaction between Menin and Mixed Lineage Leukemia (MLL)” (J Med Chem, 2016).
Calls of active or inactive are those of the source. The calls are words filed in the database; no cut-off is given here.

Assays:
[1] = target: T1, Menin/Histone-lysine N-methyltransferase 2A (Mus musculus) (UniProt O88559+P55200); assay: Inhibition of menin-MLL interaction in MLL-AF9 transformed mouse bone marrow cells assessed as downregulation of Meis1 expression level at 0.12 to 0.5 uM after 6 days by qRT-PCR analysis
T1 sequence (O88559 whole entry, looked up): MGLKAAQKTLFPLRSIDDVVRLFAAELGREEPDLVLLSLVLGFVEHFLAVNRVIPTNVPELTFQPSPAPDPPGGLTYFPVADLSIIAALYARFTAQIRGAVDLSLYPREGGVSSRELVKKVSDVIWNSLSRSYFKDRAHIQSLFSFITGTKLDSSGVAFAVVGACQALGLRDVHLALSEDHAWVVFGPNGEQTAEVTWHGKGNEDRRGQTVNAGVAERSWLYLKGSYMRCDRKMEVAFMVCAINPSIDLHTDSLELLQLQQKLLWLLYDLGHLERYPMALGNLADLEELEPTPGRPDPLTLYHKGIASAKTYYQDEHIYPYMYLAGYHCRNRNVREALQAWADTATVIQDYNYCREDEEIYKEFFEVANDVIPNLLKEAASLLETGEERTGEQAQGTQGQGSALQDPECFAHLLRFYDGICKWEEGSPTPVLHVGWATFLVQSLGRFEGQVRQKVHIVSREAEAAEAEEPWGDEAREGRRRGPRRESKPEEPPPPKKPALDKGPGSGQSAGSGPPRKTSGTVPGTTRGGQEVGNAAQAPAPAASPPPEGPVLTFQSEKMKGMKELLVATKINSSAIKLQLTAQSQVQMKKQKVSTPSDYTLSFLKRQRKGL
T1 sequence (P55200 whole entry, looked up): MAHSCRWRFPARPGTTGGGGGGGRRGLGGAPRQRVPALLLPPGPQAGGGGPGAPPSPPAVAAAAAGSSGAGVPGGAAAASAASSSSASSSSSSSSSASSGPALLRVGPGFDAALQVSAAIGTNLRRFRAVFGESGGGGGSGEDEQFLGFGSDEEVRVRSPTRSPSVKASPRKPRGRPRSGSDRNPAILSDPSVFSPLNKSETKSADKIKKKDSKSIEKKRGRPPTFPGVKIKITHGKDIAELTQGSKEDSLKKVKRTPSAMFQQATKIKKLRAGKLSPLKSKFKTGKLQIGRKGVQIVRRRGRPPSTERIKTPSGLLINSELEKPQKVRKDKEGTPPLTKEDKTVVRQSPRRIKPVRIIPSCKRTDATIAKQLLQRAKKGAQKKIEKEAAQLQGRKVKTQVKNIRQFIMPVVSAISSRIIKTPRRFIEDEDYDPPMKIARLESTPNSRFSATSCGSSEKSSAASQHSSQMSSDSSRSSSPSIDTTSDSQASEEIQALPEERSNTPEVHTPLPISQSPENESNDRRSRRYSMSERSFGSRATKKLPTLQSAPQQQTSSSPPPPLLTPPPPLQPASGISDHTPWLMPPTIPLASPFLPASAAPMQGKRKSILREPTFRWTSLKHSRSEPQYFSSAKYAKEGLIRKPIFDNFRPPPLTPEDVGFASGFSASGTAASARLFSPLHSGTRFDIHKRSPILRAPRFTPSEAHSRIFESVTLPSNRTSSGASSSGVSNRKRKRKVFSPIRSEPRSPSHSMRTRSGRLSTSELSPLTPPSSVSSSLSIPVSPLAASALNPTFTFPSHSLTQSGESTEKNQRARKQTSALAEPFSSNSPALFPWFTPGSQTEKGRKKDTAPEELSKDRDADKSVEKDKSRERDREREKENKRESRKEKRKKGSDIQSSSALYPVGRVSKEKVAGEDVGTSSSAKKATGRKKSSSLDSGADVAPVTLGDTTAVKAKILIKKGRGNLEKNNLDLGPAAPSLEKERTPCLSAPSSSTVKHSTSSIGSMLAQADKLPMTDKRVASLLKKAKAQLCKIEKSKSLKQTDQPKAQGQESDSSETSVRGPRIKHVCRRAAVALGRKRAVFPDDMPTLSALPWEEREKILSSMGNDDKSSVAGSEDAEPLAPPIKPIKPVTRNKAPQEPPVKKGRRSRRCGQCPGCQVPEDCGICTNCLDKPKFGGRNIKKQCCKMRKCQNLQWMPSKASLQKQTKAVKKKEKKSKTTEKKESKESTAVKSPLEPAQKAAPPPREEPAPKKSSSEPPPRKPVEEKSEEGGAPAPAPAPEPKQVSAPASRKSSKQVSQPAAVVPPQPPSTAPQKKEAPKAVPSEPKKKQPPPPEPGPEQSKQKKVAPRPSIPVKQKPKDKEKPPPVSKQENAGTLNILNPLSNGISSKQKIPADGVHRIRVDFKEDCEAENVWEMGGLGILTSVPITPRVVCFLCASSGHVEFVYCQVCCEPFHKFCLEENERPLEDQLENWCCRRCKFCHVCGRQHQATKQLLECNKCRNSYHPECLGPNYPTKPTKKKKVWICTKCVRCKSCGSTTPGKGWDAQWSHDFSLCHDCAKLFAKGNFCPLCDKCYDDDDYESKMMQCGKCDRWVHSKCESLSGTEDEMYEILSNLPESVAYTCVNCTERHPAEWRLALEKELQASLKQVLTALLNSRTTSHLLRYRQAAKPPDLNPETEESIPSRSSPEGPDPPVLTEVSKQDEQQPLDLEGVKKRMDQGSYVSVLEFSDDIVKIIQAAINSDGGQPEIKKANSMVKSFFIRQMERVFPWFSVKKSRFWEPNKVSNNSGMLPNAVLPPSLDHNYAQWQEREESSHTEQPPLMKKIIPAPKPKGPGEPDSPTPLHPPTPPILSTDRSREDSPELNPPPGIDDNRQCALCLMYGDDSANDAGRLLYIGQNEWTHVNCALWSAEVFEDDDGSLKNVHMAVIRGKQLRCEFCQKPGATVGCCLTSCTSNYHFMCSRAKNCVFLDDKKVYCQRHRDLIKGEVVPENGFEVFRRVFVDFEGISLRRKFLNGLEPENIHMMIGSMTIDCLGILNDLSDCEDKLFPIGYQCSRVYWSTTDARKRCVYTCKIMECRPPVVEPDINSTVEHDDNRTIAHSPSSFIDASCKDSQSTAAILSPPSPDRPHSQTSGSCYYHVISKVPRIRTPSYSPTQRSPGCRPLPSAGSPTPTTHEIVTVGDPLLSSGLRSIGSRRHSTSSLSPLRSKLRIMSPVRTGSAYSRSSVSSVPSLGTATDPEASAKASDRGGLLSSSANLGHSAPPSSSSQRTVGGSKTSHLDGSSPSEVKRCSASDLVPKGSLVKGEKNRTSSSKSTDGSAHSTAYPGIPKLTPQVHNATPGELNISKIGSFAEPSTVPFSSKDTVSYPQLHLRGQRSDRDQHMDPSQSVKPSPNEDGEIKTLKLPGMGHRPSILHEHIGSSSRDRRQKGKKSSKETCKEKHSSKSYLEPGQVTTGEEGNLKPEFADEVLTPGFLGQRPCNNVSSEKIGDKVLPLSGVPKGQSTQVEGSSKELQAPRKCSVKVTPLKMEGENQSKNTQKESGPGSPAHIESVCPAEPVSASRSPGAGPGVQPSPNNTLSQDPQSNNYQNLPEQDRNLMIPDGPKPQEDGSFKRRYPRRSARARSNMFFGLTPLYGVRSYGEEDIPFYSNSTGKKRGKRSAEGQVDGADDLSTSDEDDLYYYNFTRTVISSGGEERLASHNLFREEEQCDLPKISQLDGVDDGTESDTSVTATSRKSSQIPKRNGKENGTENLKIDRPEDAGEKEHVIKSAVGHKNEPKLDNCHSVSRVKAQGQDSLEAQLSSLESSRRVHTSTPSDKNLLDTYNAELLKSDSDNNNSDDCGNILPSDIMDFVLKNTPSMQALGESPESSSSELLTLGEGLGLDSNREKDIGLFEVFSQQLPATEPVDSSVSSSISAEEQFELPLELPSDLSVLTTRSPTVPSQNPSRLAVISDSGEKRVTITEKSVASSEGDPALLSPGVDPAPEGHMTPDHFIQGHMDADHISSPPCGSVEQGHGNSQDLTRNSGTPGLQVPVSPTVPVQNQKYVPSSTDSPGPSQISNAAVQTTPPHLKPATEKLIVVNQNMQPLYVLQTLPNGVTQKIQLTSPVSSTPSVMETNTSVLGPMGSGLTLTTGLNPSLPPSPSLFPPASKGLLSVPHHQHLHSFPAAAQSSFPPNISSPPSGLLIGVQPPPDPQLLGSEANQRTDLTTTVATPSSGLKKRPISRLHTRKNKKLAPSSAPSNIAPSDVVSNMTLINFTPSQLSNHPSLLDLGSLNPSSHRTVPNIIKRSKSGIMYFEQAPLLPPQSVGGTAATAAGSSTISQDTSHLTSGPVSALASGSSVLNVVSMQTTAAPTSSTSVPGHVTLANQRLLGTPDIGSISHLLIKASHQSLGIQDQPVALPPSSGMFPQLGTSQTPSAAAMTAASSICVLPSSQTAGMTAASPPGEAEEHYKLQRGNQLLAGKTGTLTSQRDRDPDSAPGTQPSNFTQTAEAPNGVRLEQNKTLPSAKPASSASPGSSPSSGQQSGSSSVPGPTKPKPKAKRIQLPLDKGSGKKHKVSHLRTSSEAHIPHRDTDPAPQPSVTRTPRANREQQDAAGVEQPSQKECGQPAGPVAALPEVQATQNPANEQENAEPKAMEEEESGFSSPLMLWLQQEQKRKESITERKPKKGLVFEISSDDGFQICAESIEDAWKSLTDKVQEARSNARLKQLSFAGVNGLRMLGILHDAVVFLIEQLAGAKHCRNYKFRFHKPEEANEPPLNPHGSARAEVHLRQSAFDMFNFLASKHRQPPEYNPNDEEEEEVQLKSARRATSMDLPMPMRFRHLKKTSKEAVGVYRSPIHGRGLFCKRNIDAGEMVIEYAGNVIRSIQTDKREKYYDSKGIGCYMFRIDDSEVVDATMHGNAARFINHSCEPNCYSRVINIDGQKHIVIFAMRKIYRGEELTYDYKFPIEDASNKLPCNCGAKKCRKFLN
Summary of the method: (§1)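 MLL-AF9 transformed murine bone marrow cells treated 6 days, then qRT-PCR. Hoxa9 and Meis1 normalised to β-actin; Itgam normalised to 18S rRNA; each referenced to DMSO-treated cells; mean ± SD, n = 2.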

Mus musculus [2] = assay: Cmax in C57BL/6 mouse plasma at 30 mg/kg, po after 24 hrs by LC-MS/MS analysis; type: ADME, organism-based; set-up: dose 30 mg/kg, route oral; settings: in vivo
Summary of the method: (§2)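 Female C57BL/6 mice dosed iv at 15 mg/kg or orally at 30 mg/kg in 25% DMSO/25% PEG-400/50% PBS (v/v). Serial 50 μL blood samples collected over 24 h (8 h in one experiment), spun to plasma; concentrations by validated LC-MS/MS in positive-ion MRM mode; parameters from noncompartmental analysis.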

[3] = target: T1, Menin/Histone-lysine N-methyltransferase 2A (Mus musculus); assay: Inhibition of menin-MLL interaction in MLL-AF9 transformed mouse bone marrow cells assessed as induction of cell differentiation measured as upregulation of Itgam expression level at 0.12 to 0.5 uM after 6 days by qRT-PCR analysis; summary of the method: as §1
MV4-11 [4] = assay: Growth inhibition of human MV4-11 after 7 days by MTT assay; type: functional; settings: MV4-11, 168 h
Summary of the method: (§3)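 Cells in RPMI-1640/10% FBS/pen-strep/NEAA, seeded at 1×10^5/mL (MOLM-13, MV4;11) or 2×10^5/mL (HL-60), treated with compound or 0.25% DMSO for 7 days at 37 °C. Medium changed on day 4 with cell density reset and compound resupplied. MTT absorbance read at 570 nm; 2–3 experiments in quadruplicate, mean ± SD.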

[5] = target: T1, Menin/Histone-lysine N-methyltransferase 2A (Mus musculus); assay: Inhibition of menin-MLL interaction in MLL-AF9 transformed mouse bone marrow cells assessed as induction of cell differentiation measured as multilobed nuclei at 0.5 uM after 7 days by Cytospin/Wright-Giemsa staining assay
Summary of the method: (§4)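 MLL-AF9 transduced mouse bone marrow cells seeded at 3×10^5/mL, treated with compound or 0.25% DMSO at 37 °C, 5% CO2 for 7 days; cytospins stained with Wright–Giemsa and scored for morphology.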

[6] = Growth inhibition of MLL-AF9 transformed mouse bone marrow cells after 7 days by MTT assay; type: functional; settings: Bone marrow cell, 168 h
[7] = Clearance in C57BL/6 mouse at 15 mg/kg, iv after 24 hrs by LC-MS/MS analysis; type: ADME, organism-based; settings: in vivo; summary of the method: as §2
Mus musculus [8] = assay: Half life in C57BL/6 mouse at 15 mg/kg, iv after 24 hrs by LC-MS/MS analysis; type: ADME, organism-based; settings: in vivo; summary of the method: as §2
Mus musculus [9] = assay: Volume of distribution at steady state in C57BL/6 mouse at 15 mg/kg, iv after 24 hrs by LC-MS/MS analysis; type: ADME, organism-based; settings: in vivo; summary of the method: as §2
Menin = target: T2, Menin (Homo sapiens, UniProt O00255); assay: Binding affinity to menin (unknown origin)
T2 sequence (O00255 whole entry): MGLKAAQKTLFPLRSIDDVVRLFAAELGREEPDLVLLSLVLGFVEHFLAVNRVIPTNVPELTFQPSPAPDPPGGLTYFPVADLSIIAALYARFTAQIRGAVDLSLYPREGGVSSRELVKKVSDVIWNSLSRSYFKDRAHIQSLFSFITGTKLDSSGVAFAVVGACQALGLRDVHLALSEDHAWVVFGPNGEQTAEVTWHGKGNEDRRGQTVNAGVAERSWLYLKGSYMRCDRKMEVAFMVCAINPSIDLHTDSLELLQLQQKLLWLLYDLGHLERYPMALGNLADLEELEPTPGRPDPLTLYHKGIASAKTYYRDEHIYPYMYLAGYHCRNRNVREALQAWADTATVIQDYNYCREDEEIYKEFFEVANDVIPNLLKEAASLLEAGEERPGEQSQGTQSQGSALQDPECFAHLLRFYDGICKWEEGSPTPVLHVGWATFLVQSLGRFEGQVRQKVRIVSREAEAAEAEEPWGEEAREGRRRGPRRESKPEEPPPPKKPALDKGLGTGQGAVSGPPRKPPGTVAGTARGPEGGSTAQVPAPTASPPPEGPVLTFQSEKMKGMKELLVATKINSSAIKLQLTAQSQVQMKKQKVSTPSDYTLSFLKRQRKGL

Mus musculus [10] = assay: AUC in C57BL/6 mouse at 15 mg/kg, iv after 24 hrs by LC-MS/MS analysis; type: ADME, organism-based; set-up: dose 15 mg/kg, time < 24 hr, route intravenous; settings: in vivo; summary of the method: as §2
Mus musculus [11] = assay: Tmax in C57BL/6 mouse plasma at 30 mg/kg, po after 24 hrs by LC-MS/MS analysis; type: ADME, organism-based; settings: in vivo; summary of the method: as §2
[12] = target: T1, Menin/Histone-lysine N-methyltransferase 2A (Mus musculus); assay: Inhibition of menin-MLL interaction in MLL-AF9 transformed mouse bone marrow cells assessed as induction of cell differentiation measured as highly vacuolated cytoplasm at 0.5 uM after 7 days by Cytospin/Wright-Giemsa staining assay; summary of the method: as §4
Mus musculus [13] = assay: Toxicity in CB17 SCID mouse xenografted with human MV4-11 cells assessed as reduction in body weight at 45 mg/kg, ip qd administered for 2 weeks; type: organism-based; set-up: scale not given: the % may be the effect or the level left; settings: in vivo, 336 h
Summary of the method: (§5)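 MV4;11 cells in serum-free medium mixed 1:1 with Matrigel; 5×10^6 cells injected subcutaneously into the right flank of female mice aged 4–6 weeks. Dosing began at ~100 mm³ tumours; mice randomised, once-daily ip injections of vehicle or compound for 2 weeks.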

[14] = Growth inhibition of Hoxa9/Meis1 transformed mouse bone marrow cells after 7 days by MTT assay; type: functional; settings: Bone marrow cell, 168 h
[15] = target: T1, Menin/Histone-lysine N-methyltransferase 2A (Mus musculus); assay: Inhibition of menin-MLL interaction in MLL-AF9 transformed mouse bone marrow cells assessed as induction of cell differentiation measured as decreased nuclei to cytoplasm ratio at 0.5 uM after 7 days by Cytospin/Wright-Giemsa staining assay; summary of the method: as §4
HL-60 = assay: Growth inhibition of human HL60 after 7 days by MTT assay; type: functional; settings: HL-60, 168 h; summary of the method: as §3
MOLM-13 = assay: Growth inhibition of human MOLM13 after 7 days by MTT assay; type: functional; settings: MOLM-13, 168 h; summary of the method: as §3
MV4-11 [16] = assay: Antitumor activity against human MV4-11 cells xenografted in CB17 SCID mouse assessed as tumor growth inhibition at 45 mg/kg, ip qd administered for 2 weeks; type: functional; settings: MV4-11, ip, 336 h, read-out: TGI; summary of the method: as §5
[17] = target: T1, Menin/Histone-lysine N-methyltransferase 2A (Mus musculus); assay: Inhibition of menin-MLL interaction in MLL-AF9 transformed mouse bone marrow cells assessed as downregulation of Hoxa9 expression level at 100 nM after 6 days by qRT-PCR analysis; summary of the method: as §1
Plasma = assay: Drug metabolism in C57BL/6 mouse plasma assessed as glucuronidation at 15 mg/kg, iv after 24 hrs by LC-MS/MS analysis; type: ADME, organism-based; settings: in vivo
Summary of the method: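 Female C57BL/6 mice given 15 mg/kg iv in 25% DMSO/25% PEG-400/50% PBS; serial plasma samples analysed by the same LC-MS/MS procedure as the PK work to detect glucuronide conjugates.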

Mus musculus [18] = assay: AUC in C57BL/6 mouse at 30 mg/kg, po after 24 hrs by LC-MS/MS analysis; type: ADME, organism-based; set-up: time < 24 hr, dose 30 mg/kg, route oral; settings: in vivo; summary of the method: as §2
Mus musculus [19] = assay: Oral bioavailability in C57BL/6 mouse at 30 mg/kg after 24 hrs by LC-MS/MS analysis; type: ADME, organism-based; settings: in vivo; summary of the method: as §2
[20] = target: Menin/Histone-lysine N-methyltransferase MLL (Homo sapiens, UniProt O00255); assay: Inhibition of menin-MLL interaction (unknown origin) after 1 hr by fluorescence polarization assay; type: protein assay
Bone marrow cell = assay: Selectivity index, ratio of GI50 for Hoxa9/Meis1 transformed mouse bone marrow cells to GI50 for MLL-AF9 transformed mouse bone marrow cells; type: functional

N#Cc1cc2cc(CN3CCC(Nc4ncnc5sc(CC(F)(F)F)cc45)CC3)c(O)cc2n1Cc1cn[nH]c1
inhibition [1]: Active | Cmax (Mus musculus [2]): 4572 ng/mL | inhibition [3]: Active | GI50 (MV4-11 [4]): 175 nM | inhibition [5]: Active | GI50 [6]: 83 nM | clearance [7]: 14 mL/min/kg | t1/2 (Mus musculus [8]): 1.6 h | Vdss (Mus musculus [9]): 2.347 L/kg | Kd (Menin): 6.5 nM | AUC (Mus musculus [10]): 17897 ng·h/mL | Tmax (Mus musculus [11]): 2 h | inhibition [12]: Active | Activity (Mus musculus [13]): < 10% | GI50 [14]: 9000 nM | inhibition [15]: Active | GI50 (HL-60): > 6000 nM | GI50 (MOLM-13): 268 nM | inhibition in vivo at 45 mg/kg (MV4-11 [16]): 80% | inhibition [17]: 50% | Drug metabolism (Plasma): metabolite_detected | AUC (Mus musculus [18]): 18090 ng·h/mL | F (Mus musculus [19]): 51% | IC50 [20]: 21 nM | RatioGI50 (Bone marrow cell): 108
